Several values for one entry are separate records, joined by “and”; a condition that tells them apart may be missing. Equal values may be shown once. Activity calls are given as the source filed them.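 Rule for the calls, unless noted: active = viability at or under a set limit in both replicates, limit being median viability minus 3 SD (cut at about 48% in these data, passing the limit was not always enough); inconclusive = at or under the limit in just one replicate; inactive = at or above the limit in both replicates.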
Key:
[1] = reduced viability of SK-BR-3 breast cancer cells – cell-based, 24 h, human, pilot screen (AID 572;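 active = viability at or below 10% of carrier control in both of two separate runs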;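 note: compound exposure lasted between 18 and 24 h rather than exactly 24 h; 100% = carrier-treated control wells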); settings: SK-BR-3 viability, CellTiter-Glo luminescence, at 10 µM, stronger effect = lower value
[2] = HUVEC growth inhibition – cell-based, human, primary screen (AID 575;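 active = viability at or below 30% in both replicate assays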;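 note: 100% = median of untreated cell wells with 0.1% DMSO on each plate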); settings: HUVEC proliferation, CellTiter-Glo luminescence, 72 h; at 10 µM; stronger effect = lower value
Summary of the method: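 System: primary human umbilical vein endothelial cells; Quantity: 1250 endothelial cells in each well; Buffer or medium: supplemented EBM, 2% fetal bovine serum; Doses: one dose, 10 µM final, 0.1% DMSO; Incubation: 72 h compound incubation; Technique: ATP-based CellTiter-Glo luminescent read; Evaluation: percent of median DMSO-control luminescence; Controls: vehicle and MePR control wells.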

[3] = H69AR cell proliferation blockers – human, duplicate replicates, primary screen (AID 580); settings: H69AR lung tumor cells viability, ATP luminescence, 72 h; at 10 µM; stronger effect = lower value;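 note: 100% = mean luminescence of untreated wells and 0% = no signal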
[4] = MRP1 drug-resistance reversers in H69AR cells – cell-based, doxorubicin co-treatment, pilot screen (AID 601;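 active = viability loss from added drug above about 55%, and viability with drug at most 40%, in both replicates, limit read from the data, passing the limit was not always enough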); settings: CellTiter-Glo, 72 h, at 10 µM; for differential viability (reversal): stronger effect = higher value
[5] = yeast transport mutant growth inhibition pilot in 384-well plates, post-Golgi transport modulator project (AID 636; in the data active = inhibition above about 31%); settings: absorbance 615 nm, about 18 h, stronger effect = higher value
[6] = growth suppression of yeast trafficking mutant, preliminary HTS, modulators of trafficking downstream of Golgi apparatus project, 1536-format plate, OD 615 nm (AID 637; in the data active = inhibition above about 30%); settings: yeast transport mutant growth, absorbance 615 nm, 18 h; stronger effect = higher value
[7] = H69AR cells + 2 uM doxorubicin, measured here: viability with 2 uM doxorubicin, stronger effect = lower value
[8] = H69AR cells, compound alone cytotoxicity

SMILES	viability [1]	viability [2]	viability [3]	differential viability (reversal) ([4]; H69AR cells + 2 uM doxorubicin)	viability [4, 7]	viability [4, 8]	inhibition [5]	inhibition [6]
Cc1cc(NS(=O)(=O)Cc2ccccc2)cc(C)c1OCC(=O)N1CCOCC1	95% (inactive)	92.1% (inactive)	94.6% (inactive)	20.2% (inactive)	74.4%	94.6%	-0.52% (inactive)	0% (inactive)
COC(=O)c1ccc2c(=O)n(NC(C)=O)c(=S)[nH]c2c1	93% (inactive)	109% (inactive)	93.7% (inactive)	10.7% (inactive)	83%	93.7%	-6.67% (inactive)	3.09% (inactive)
CN(C)CC(C(=O)c1ccccc1)c1ccccc1 (stereo not given)	30.5%	53.4% (inactive)	1.17% (active)	-0.515% (inactive)	1.68%	1.17%	2.95% (inactive)	-4.33% (inactive)
O=C(c1c(Cl)nc2sccn12)N(C(=O)c1c(Cl)nc2sccn12)c1ccc(Cl)cn1	131% (inactive)	43.6% (inactive)	70.8% (inactive)	-7.89% (inactive)	78.7%	70.8%	-3.38% (inactive)	3.11% (inactive)
COc1ccccc1OCc1ccc(C(=O)N2CCN(C(=O)c3ccco3)CC2)cc1	116% (inactive)	111% (inactive)	99.2% (inactive)	5.35% (inactive)	93.9%	99.2%	-4.13% (inactive)	-9.82% (inactive)
O=C(NCc1ccco1)c1ccc2c(=O)n(CC3CCCO3)c(=S)[nH]c2c1 (stereo not given)	94% (inactive)	76% (inactive)	94.4% (inactive)	7.56% (inactive)	86.9%	94.4%	-2.73% (inactive)	-0.66% (inactive)
CC(C)NCC(O)COc1cccc2[nH]ccc12 (stereo not given)	111% (inactive)	78.3% (inactive)	99.2% (inactive)	-1.55% (inactive)	101%	99.2%	-3.25% (inactive)	-3.17% (inactive)
COc1ccc(NC(=O)Cn2nnc(-c3ccccc3F)n2)cc1Cl	116% (inactive)	104% (inactive)	95.5% (inactive)	3.27% (inactive)	92.3%	95.5%	-8.22% (inactive)	0.18% (inactive)
CCN(CC)CC(=O)Nc1c(C)cccc1C	101% (inactive) and 123% (inactive)	97.3% (inactive) and 96.1% (inactive)	107% (inactive) and 101% (inactive)	15.8% (inactive) and 10.7% (inactive)	91.2% and 90%	107% and 101%	-3.38% (inactive)	-3.67% (inactive) and 1.67% (inactive)
N#Cc1c(N2CCOCC2)nc(N2CCCCC2)c2c1CCN(C1CCCCC1)C2	92% (inactive)	101% (inactive)	89.2% (inactive)	17.5% (inactive)	71.6%	89.2%	-1.22% (inactive)	-1.82% (inactive)
COc1ccc(-c2nc(C)sc2CC(=O)O)cc1	100% (inactive)	103% (inactive)	95.8% (inactive)	2.46% (inactive)	93.3%	95.8%	-2.21% (inactive)	1.31% (inactive)
CC[C@H](C)C(=O)O[C@H]1C[C@@H](C)C=C2C=C[C@H](C)[C@H](CC[C@@H]3C[C@@H](O)CC(=O)O3)[C@H]21	110% (inactive)	50.6% (inactive)	72.2% (inactive)	-6.58% (inactive)	78.7%	72.2%	-1.82% (inactive)	2.83% (inactive)
COC(=O)c1ccccc1NC(=O)C1CCN(S(=O)(=O)c2cc(C)ccc2OC)CC1	78% (inactive)	78.9% (inactive)	79.1% (inactive)	-13.2% (inactive)	92.3%	79.1%	-11.1% (inactive)	0.48% (inactive)
COc1ccc(-c2nc3cc(NC(=O)Cc4ccc(OC)c(OC)c4)ccc3o2)cc1	90.5% (inactive)	54.8% (inactive)	94.4% (inactive)	3.68% (inactive)	90.7%	94.4%	0.67% (inactive)	2.58% (inactive)
CCCN(CCC)C(=O)CC(c1ccc(F)cc1)c1ccco1 (stereo not given)	71% (inactive)	80.7% (inactive)	80.8% (inactive)	-6.06% (inactive)	86.8%	80.8%	-5.48% (inactive)	-0.91% (inactive)
Cc1ccc(F)cc1NC(=O)c1cccc2nccnc12	91.5% (inactive)	76.5% (inactive)	91.1% (inactive)	6.75% (inactive)	84.3%	91.1%	-1.2% (inactive)	0.48% (inactive)
Cc1cccc(-n2c(SCc3cc(=O)n4ccsc4n3)nc3ccccc32)c1	93% (inactive)	66.1% (inactive)	78.5% (inactive)	-9.64% (inactive)	88.1%	78.5%	3.01% (inactive)	40% (active)
Cc1cccc2c(=O)oc(-c3ccc4c(c3)C(=O)N(CC3CCCO3)C4=O)nc12 (stereo not given)	95% (inactive)	101% (inactive)	98.7% (inactive)	5.85% (inactive)	92.8%	98.7%	-4.25% (inactive)	6.77% (inactive)

SMILES	viability [1]	viability [2]	viability [3]	differential viability (reversal) ([4]; H69AR cells + 2 uM doxorubicin)	viability [4, 7]	viability [4, 8]	inhibition [5]	inhibition [6]
COc1ccc(C2/C(=C(/O)c3ccc(OC(C)C)cc3)C(=O)C(=O)N2CCCN2CCOCC2)cc1 (stereo not given)	112% (inactive)	97.7% (inactive)	92.4% (inactive)	-12.4% (inactive)	105%	92.4%	-5.21% (inactive)	-1.09% (inactive)
Nn1c(SCC(=O)Nc2ccccc2)nnc1-c1cccnc1	78% (inactive)	96.9% (inactive)	88.1% (inactive)	2.29% (inactive)	85.8%	88.1%	-8% (inactive)	3.64% (inactive)
O=C(C1CCCN(S(=O)(=O)c2cccc3nonc23)C1)N1CCC(Cc2ccccc2)CC1 (stereo not given)	103% (inactive)	34.9% (inactive)	71.3% (inactive)	16% (inactive)	55.2%	71.3%	-4.21% (inactive)	-7.17% (inactive)
CCC[C@@H]1C[C@@H](C(=O)N[C@H]([C@@H](C)O)[C@H]2O[C@H](SC)[C@H](O)[C@@H](O)C2O)N(C)C1 (stereo not given in full)	128% (inactive)	94.7% (inactive)	89.7% (inactive)	9.67% (inactive)	80%	89.7%	0.52% (inactive)	15.7% (inactive)
CCOc1cc(C(=O)Nc2ncccn2)cc(OCC)c1OCC	117% (inactive)	105% (inactive)	87.5% (inactive)	4.8% (inactive)	82.7%	87.5%	-2.86% (inactive)	5.08% (inactive)
CC1(C)S[C@@H]2[C@H](NC(=O)[C@H](C(=O)O)c3ccsc3)C(=O)N2[C@H]1C(=O)O	105% (inactive)	91.5% (inactive)	102% (inactive)	2.32% (inactive)	99.3%	102%	-0.26% (inactive)	-0.17% (inactive)
O=C(OCC(=O)c1ccccc1Br)c1ccccn1	142% (inactive)	89.8% (inactive)	86.8% (inactive)	5.17% (inactive)	81.7%	86.8%	-3.77% (inactive)	-1.64% (inactive)
O=C(Cn1c(-c2cncs2)nc2ccccc21)NC1CCCC1	96% (inactive)	103% (inactive)	106% (inactive)	19.1% (inactive)	86.5%	106%	-4.05% (inactive)	5.09% (inactive)
O=C(O)/C=C/c1ccc(O)c(O)c1	94% (inactive)	69% (inactive)	97.9% (inactive)	5.39% (inactive)	92.5%	97.9%	-0.39% (inactive)	1% (inactive)
COCC(=O)Nc1c(C(=O)Nc2ccccc2OC)oc2ccccc12	78% (inactive)	59% (inactive)	75.1% (inactive)	-7.66% (inactive)	82.8%	75.1%	-8.78% (inactive)	-2.79% (inactive)
Cc1ccc2nc(-c3ccccn3)cc(C(=O)N3CCN(c4ncccn4)CC3)c2c1	100% (inactive)	102% (inactive)	77.8% (inactive)	-5.74% (inactive)	83.5%	77.8%	-2.7% (inactive)	0.91% (inactive)
Cc1ccc(S(=O)(=O)NCC(=O)OCN2C(=O)c3ccccc3C2=O)cc1	94% (inactive)	99.6% (inactive)	105% (inactive)	-10.3% (inactive)	115%	105%	-2.73% (inactive)	0.16% (inactive)
Cc1c(CNCc2cccs2)c(C(=O)O)c(C)n1Cc1ccccc1	91% (inactive)	109% (inactive)	99.8% (inactive)	5.63% (inactive)	94.2%	99.8%	-3.97% (inactive)	0.18% (inactive)
COc1ccc(Cl)c(NC(=O)NCCN2CCN(c3ccccc3)CC2)c1	102% (inactive)	107% (inactive)	90.4% (inactive)	8.35% (inactive)	82%	90.4%	-2% (inactive)	1.27% (inactive)
Cc1ccccc1NC(=O)CN1CCC(NC(=O)Nc2ccccc2)CC1	108% (inactive)	104% (inactive)	84.8% (inactive)	-4.37% (inactive)	89.1%	84.8%	-7.7% (inactive)	-3.64% (inactive)
COc1cccc(CC(=O)Nn2c(C)nc3ccccc3c2=O)c1	83% (inactive)	115% (inactive)	99.3% (inactive)	11.8% (inactive)	87.5%	99.3%	-3.07% (inactive)	-5.27% (inactive)
C[C@H](CCC(=O)O)[C@H]1CC[C@H]2[C@@H]3C(=O)C[C@@H]4CC(=O)CC[C@]4(C)[C@H]3CC(=O)[C@]12C	128% (inactive)	88.9% (inactive)	96% (inactive)	-6.55% (inactive)	102%	96%	0.65% (inactive)	-0.83% (inactive)

From PubChem BioAssay
